In ChEMBL document CHEMBL5252539, “In vitro biological evaluation of new antimycobacterial salicylanilide-tuftsin conjugates” (Eur J Med Chem, 2017):
Active and inactive are the calls of the source. The calls are words filed in the database; no cut-off is given here. *1 amine or outer side, *2 acyl side, *3 side chain or, on linkers, in order; H or OH if unused. Where a SMILES comes first, the peptide text is derived from it. [ ]: non-standard residue; d: D form. The star is where a group is joined. X4 = O=C(Nc1ccc(C(F)(F)F)cc1)c1cc(/C=N\OCC(=O)*)ccc1O; X2 = C/C(=N\OCC(=O)*)c1ccc(NC(=O)c2cc(Br)ccc2O)cc1; X1 = C/C(=N\OCC(=O)[*:2])c1ccc(N[*:1])cc1; Benzoyl(5-Br-2-OH) = O=C(c1cc(Br)ccc1O)*; Palmitoyl = CCCCCCCCCCCCCCCC(=O)*; Decanoyl = CCCCCCCCCC(=O)*; X3 = O=C(c1cc(Cl)ccc1O)*; Butyryl = CCCC(=O)*

Test system: Mycobacterium tuberculosis
Experiment: Antimycobacterial activity against isoniazid and rifampicin resistant Mycobacterium tuberculosis A8 ATCC 35822 assessed as reduction in colony forming unit after 28 days by serial dilution method
Assay type: functional, organism-based
Conditions: time 28.0 day
How it was run: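 After the 4-week MIC incubation in Sula semisynthetic medium (pH 6.5), growth inhibition confirmed by plating on Löwenstein-Jensen solid medium and counting colony forming units.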

Row | SMILES | Activity
1 | C/C(=N\OCC(=O)N[C@H](C(=O)O)[C@@H](C)O)c1ccc(NC(=O)c2cc(Br)ccc2O)cc1 | Active
2 | C/C(=N\OCC(=O)NCC(=O)O)c1ccc(NC(=O)c2cc(Br)ccc2O)cc1 | Active
3 | C/C(=N\OCC(=O)NCC(=O)N[C@@H](Cc1ccccc1)C(=O)N[C@@H](CC(C)C)C(=O)NCC(=O)N[C@H](C(=O)N[C@@H](CCCCN)C(=O)N1CCC[C@@H]1C(=O)N1CCC[C@H]1C(=O)N[C@H](CCCNC(=N)N)C(=O)O)[C@@H](C)O)c1ccc(NC(=O)c2cc(Br)ccc2O)cc1 | Active
4 | C/C(=N\OCC(=O)NCC(=O)N[C@@H](Cc1ccccc1)C(=O)N[C@@H](CC(C)C)C(=O)NCC(=O)N[C@H](C(=O)N[C@@H](CCCCN)C(=O)N1CCC[C@@H]1C(=O)N[C@H](CCCCN)C(=O)NCC(=O)N[C@@H](C(=O)N[C@H](CCCCN)C(=O)N1CCC[C@H]1C(=O)N[C@H](CCCCN)C(=O)NCC(=O)N[C@@H](C(=O)N[C@@H](CCCCN)C(=O)N1CCC[C@@H]1C(=O)N[C@H](CCCCN)C(=O)NCC(=O)N[C@@H](C(=O)N[C@H](CCCCN)C(=O)N1CCC[C@H]1C(=O)N[C@H](CCCCN)C(=O)NCC(N)=O)[C@H](C)O)[C@H](C)O)[C@H](C)O)[C@@H](C)O)c1ccc(NC(=O)c2cc(Br)ccc2O)cc1 | Active
5 | C/C(=N\OCC(=O)NCC(=O)N[C@@H](Cc1ccccc1)C(=O)N[C@@H](CC(C)C)C(=O)NCC(=O)N[C@H](C(=O)N[C@@H](CCCCN)C(=O)N1CCC[C@@H]1C(=O)N[C@H](CCCNC(=N)N)C(=O)O)[C@@H](C)O)c1ccc(NC(=O)c2cc(Br)ccc2O)cc1 | Active
6 | C/C(=N\OCC(=O)N[C@H](C(=O)N[C@@H](CCCCN)C(=O)N1CCC[C@H]1C(=O)N1CCC[C@@H]1C(=O)N[C@H](CCCNC(=N)N)C(=O)O)[C@@H](C)O)c1ccc(NC(=O)c2cc(Br)ccc2O)cc1 | Active
7 | C/C(=N\OCC(=O)NCCCC[C@H](NC(=O)[C@@H]1CCCN1C(=O)[C@H](CCCCN)NC(=O)[C@@H](NC(=O)CNC(=O)[C@H](CCCCNC(=O)CO/N=C(\C)c1ccc(NC(=O)c2cc(Br)ccc2O)cc1)NC(=O)[C@@H]1CCCN1C(=O)[C@H](CCCCN)NC(=O)[C@@H](NC(=O)[C@H](CCCNC(=N)N)NC(=O)[C@@H]1CCCN1C(=O)[C@H](CCCCN)NC(=O)[C@@H](N)[C@@H](C)O)[C@@H](C)O)[C@@H](C)O)C(=O)NCC(=O)O)c1ccc(NC(=O)c2cc(Br)ccc2O)cc1 (H-TKPRTKPK(X2)GTKPK(X2)G-OH) | Active
8 | CCCCCCCCCCCCCCCC(=O)NCCCC[C@H](NC(=O)[C@@H]1CCCN1C(=O)[C@H](CCCCN)NC(=O)[C@@H](NC(=O)CO/N=C(\C)c1ccc(NC(=O)c2cc(Cl)ccc2O)cc1)[C@@H](C)O)C(=O)NCC(=O)N[C@H](C(=O)N[C@@H](CCCCN)C(=O)N1CCC[C@H]1C(=O)N[C@@H](CCCCN)C(=O)NCC(=O)N[C@H](C(=O)N[C@@H](CCCCN)C(=O)N1CCC[C@H]1C(=O)N[C@@H](CCCCN)C(=O)NCC(=O)N[C@H](C(=O)N[C@@H](CCCCN)C(=O)N1CCC[C@H]1C(=O)N[C@@H](CCCCN)C(=O)NCC(N)=O)[C@@H](C)O)[C@@H](C)O)[C@@H](C)O (X3-[X1]TKPK(Palmitoyl)GTKPKGTKPKGTKPKG-NH2) | Active
9 | C/C(=N\OCC(=O)N[C@H](C(=O)N[C@@H](CCCCN)C(=O)N1CCC[C@H]1C(=O)N[C@@H](CCCCN)C(=O)NCC(=O)N[C@H](C(=O)N[C@@H](CCCCN)C(=O)N1CCC[C@H]1C(=O)N[C@@H](CCCCN)C(=O)NCC(=O)N[C@H](C(=O)N[C@@H](CCCCN)C(=O)N1CCC[C@H]1C(=O)N[C@@H](CCCCN)C(=O)NCC(=O)N[C@H](C(=O)N[C@@H](CCCCN)C(=O)N1CCC[C@H]1C(=O)N[C@@H](CCCCN)C(=O)NCC(N)=O)[C@@H](C)O)[C@@H](C)O)[C@@H](C)O)[C@@H](C)O)c1ccc(NC(=O)c2cc(Cl)ccc2O)cc1 (X3-[X1]TKPKGTKPKGTKPKGTKPKG-NH2) | Active
10 | C[C@@H](O)[C@H](NC(=O)CNC(=O)[C@H](CCCCN)NC(=O)[C@@H]1CCCN1C(=O)[C@H](CCCCN)NC(=O)[C@@H](NC(=O)CNC(=O)[C@H](CCCCN)NC(=O)[C@@H]1CCCN1C(=O)[C@H](CCCCN)NC(=O)[C@@H](NC(=O)CNC(=O)[C@H](CCCCN)NC(=O)[C@@H]1CCCN1C(=O)[C@H](CCCCN)NC(=O)[C@@H](NC(=O)CO/N=C\c1ccc(O)c(C(=O)Nc2ccc(C(F)(F)F)cc2)c1)[C@@H](C)O)[C@@H](C)O)[C@@H](C)O)C(=O)N[C@@H](CCCCN)C(=O)N1CCC[C@H]1C(=O)N[C@@H](CCCCN)C(=O)NCC(N)=O (X4-TKPKGTKPKGTKPKGTKPKG-NH2) | Active
11 | CCCC(=O)NCCCC[C@H](NC(=O)[C@@H]1CCCN1C(=O)[C@H](CCCCN)NC(=O)[C@@H](NC(=O)CO/N=C(\C)c1ccc(NC(=O)c2cc(Br)ccc2O)cc1)[C@@H](C)O)C(=O)NCC(=O)N[C@H](C(=O)N[C@@H](CCCCN)C(=O)N1CCC[C@H]1C(=O)N[C@@H](CCCCN)C(=O)NCC(=O)N[C@H](C(=O)N[C@@H](CCCCN)C(=O)N1CCC[C@H]1C(=O)N[C@@H](CCCCN)C(=O)NCC(=O)N[C@H](C(=O)N[C@@H](CCCCN)C(=O)N1CCC[C@H]1C(=O)N[C@@H](CCCCN)C(=O)NCC(N)=O)[C@@H](C)O)[C@@H](C)O)[C@@H](C)O ({Benzoyl(5-Br-2-OH)}-[X1]TKPK(Butyryl)GTKPKGTKPKGTKPKG-NH2) | Active
12 | CCCCCCCCCC(=O)NCCCC[C@H](NC(=O)[C@@H]1CCCN1C(=O)[C@H](CCCCN)NC(=O)[C@@H](NC(=O)CO/N=C(\C)c1ccc(NC(=O)c2cc(Br)ccc2O)cc1)[C@@H](C)O)C(=O)NCC(N)=O ({Benzoyl(5-Br-2-OH)}-[X1]TKPK(Decanoyl)G-NH2) | Active
13 | CCCCCCCCCC(=O)NCCCC[C@H](NC(=O)[C@@H]1CCCN1C(=O)[C@H](CCCCN)NC(=O)[C@@H](NC(=O)CO/N=C(\C)c1ccc(NC(=O)c2cc(Br)ccc2O)cc1)[C@@H](C)O)C(=O)NCC(=O)N[C@H](C(=O)N[C@@H](CCCCN)C(=O)N1CCC[C@H]1C(=O)N[C@@H](CCCCN)C(=O)NCC(=O)N[C@H](C(=O)N[C@@H](CCCCN)C(=O)N1CCC[C@H]1C(=O)N[C@@H](CCCCN)C(=O)NCC(=O)N[C@H](C(=O)N[C@@H](CCCCN)C(=O)N1CCC[C@H]1C(=O)N[C@@H](CCCCN)C(=O)NCC(N)=O)[C@@H](C)O)[C@@H](C)O)[C@@H](C)O ({Benzoyl(5-Br-2-OH)}-[X1]TKPK(Decanoyl)GTKPKGTKPKGTKPKG-NH2) | Active
14 | CCCCCCCCCCCCCCCC(=O)NCCCC[C@H](NC(=O)[C@@H]1CCCN1C(=O)[C@H](CCCCN)NC(=O)[C@@H](NC(=O)CO/N=C(\C)c1ccc(NC(=O)c2cc(Br)ccc2O)cc1)[C@@H](C)O)C(=O)NCC(N)=O ({Benzoyl(5-Br-2-OH)}-[X1]TKPK(Palmitoyl)G-NH2) | Active
15 | CCCCCCCCCCCCCCCC(=O)NCCCC[C@H](NC(=O)[C@@H]1CCCN1C(=O)[C@H](CCCCN)NC(=O)[C@@H](NC(=O)CO/N=C(\C)c1ccc(NC(=O)c2cc(Br)ccc2O)cc1)[C@@H](C)O)C(=O)NCC(=O)N[C@H](C(=O)N[C@@H](CCCCN)C(=O)N1CCC[C@H]1C(=O)N[C@@H](CCCCN)C(=O)NCC(=O)N[C@H](C(=O)N[C@@H](CCCCN)C(=O)N1CCC[C@H]1C(=O)N[C@@H](CCCCN)C(=O)NCC(=O)N[C@H](C(=O)N[C@@H](CCCCN)C(=O)N1CCC[C@H]1C(=O)N[C@@H](CCCCN)C(=O)NCC(N)=O)[C@@H](C)O)[C@@H](C)O)[C@@H](C)O ({Benzoyl(5-Br-2-OH)}-[X1]TKPK(Palmitoyl)GTKPKGTKPKGTKPKG-NH2) | Active
16 | C/C(=N\OCC(=O)NCCCC[C@H](NC(=O)[C@@H]1CCCN1C(=O)[C@H](CCCCN)NC(=O)[C@@H](NC(=O)CO/N=C(\C)c1ccc(NC(=O)c2cc(Br)ccc2O)cc1)[C@@H](C)O)C(=O)NCC(=O)N[C@H](C(=O)N[C@@H](CCCCN)C(=O)N1CCC[C@H]1C(=O)N[C@@H](CCCCN)C(=O)NCC(=O)N[C@H](C(=O)N[C@@H](CCCCN)C(=O)N1CCC[C@H]1C(=O)N[C@@H](CCCCN)C(=O)NCC(=O)N[C@H](C(=O)N[C@@H](CCCCN)C(=O)N1CCC[C@H]1C(=O)N[C@@H](CCCCN)C(=O)NCC(N)=O)[C@@H](C)O)[C@@H](C)O)[C@@H](C)O)c1ccc(NC(=O)c2cc(Br)ccc2O)cc1 ({Benzoyl(5-Br-2-OH)}-[X1]TKPK(X2)GTKPKGTKPKGTKPKG-NH2) | Active
17 | C/C(=N\OCC(=O)N[C@H](C(=O)N[C@@H](CCCCN)C(=O)N1CCC[C@H]1C(=O)N[C@@H](CCCCN)C(=O)NCC(=O)N[C@H](C(=O)N[C@@H](CCCCN)C(=O)N1CCC[C@H]1C(=O)N[C@@H](CCCCN)C(=O)NCC(N)=O)[C@@H](C)O)[C@@H](C)O)c1ccc(NC(=O)c2cc(Br)ccc2O)cc1 ({Benzoyl(5-Br-2-OH)}-[X1]TKPKGTKPKG-NH2) | Active
18 | CCCCCCCCCCCCCCCC(=O)NCCCC[C@H](NC(=O)[C@@H]1CCCN1C(=O)[C@H](CCCCN)NC(=O)[C@@H](NC(=O)CNC(=O)[C@H](CCCCN)NC(=O)[C@@H]1CCCN1C(=O)[C@H](CCCCN)NC(=O)[C@@H](NC(=O)CNC(=O)[C@H](CCCCN)NC(=O)[C@@H]1CCCN1C(=O)[C@H](CCCCN)NC(=O)[C@@H](NC(=O)CO/N=C(\C)c1ccc(NC(=O)c2cc(Br)ccc2O)cc1)[C@@H](C)O)[C@@H](C)O)[C@@H](C)O)C(=O)NCC(=O)N[C@H](C(=O)N[C@@H](CCCCN)C(=O)N1CCC[C@H]1C(=O)N[C@@H](CCCCN)C(=O)NCC(N)=O)[C@@H](C)O ({Benzoyl(5-Br-2-OH)}-[X1]TKPKGTKPKGTKPK(Palmitoyl)GTKPKG-NH2) | Active
19 | C/C(=N\OCC(=O)N[C@H](C(=O)N[C@@H](CCCCN)C(=O)N1CCC[C@H]1C(=O)N[C@@H](CCCCN)C(=O)NCC(=O)N[C@H](C(=O)N[C@@H](CCCCN)C(=O)N1CCC[C@H]1C(=O)N[C@@H](CCCCN)C(=O)NCC(=O)N[C@H](C(=O)N[C@@H](CCCCN)C(=O)N1CCC[C@H]1C(=O)N[C@@H](CCCCN)C(=O)NCC(=O)N[C@H](C(=O)N[C@@H](CCCCN)C(=O)N1CCC[C@H]1C(=O)N[C@@H](CCCCN)C(=O)NCC(N)=O)[C@@H](C)O)[C@@H](C)O)[C@@H](C)O)[C@@H](C)O)c1ccc(NC(=O)c2cc(Br)ccc2O)cc1 ({Benzoyl(5-Br-2-OH)}-[X1]TKPKGTKPKGTKPKGTKPKG-NH2) | Active
